Results on 15 compounds are retold here after ChEMBL document CHEMBL1134845, “Syntheses and biological activities of a novel group of steroidal derived inhibitors for human Cdc25A protein phosphatase” (J Med Chem, 2001).

In general, IC50 refers to the midpoint of a concentration-inhibition curve.

This assay concerns the target T1, M-phase inducer phosphatase 1 (Homo sapiens, UniProt P30304).
T1 sequence (P30304 whole entry): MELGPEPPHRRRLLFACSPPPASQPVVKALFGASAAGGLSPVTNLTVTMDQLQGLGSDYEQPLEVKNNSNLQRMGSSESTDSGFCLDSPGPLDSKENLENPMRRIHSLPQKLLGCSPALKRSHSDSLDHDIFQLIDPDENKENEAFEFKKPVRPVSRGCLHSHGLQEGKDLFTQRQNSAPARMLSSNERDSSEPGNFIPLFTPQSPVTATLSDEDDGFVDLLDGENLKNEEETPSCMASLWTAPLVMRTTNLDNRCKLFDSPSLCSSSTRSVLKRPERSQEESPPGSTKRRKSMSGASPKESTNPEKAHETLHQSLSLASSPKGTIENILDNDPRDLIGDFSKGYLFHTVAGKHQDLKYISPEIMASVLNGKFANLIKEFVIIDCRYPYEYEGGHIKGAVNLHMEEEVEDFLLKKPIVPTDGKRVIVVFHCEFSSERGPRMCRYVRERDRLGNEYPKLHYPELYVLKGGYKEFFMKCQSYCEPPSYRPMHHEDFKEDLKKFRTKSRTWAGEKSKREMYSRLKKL
Nature of the assay: Inhibitory activity tested against cell division cycle 25A (assay using fluorescein diphosphate (FDP) as substrate). Put shortly: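 Recombinant human GST-Cdc25A fusion protein, each batch calibrated so that FDP was dephosphorylated linearly over 20 min. Fluorescein diphosphate was the substrate. Reactions ran 15 min at 25 °C in the dark and were stopped with sodium orthovanadate. IC50 came from at least two independent runs, each in triplicate.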
The compound `C/C(=C/C/C=C\C#N)[C@H]1CC[C@]2(C)[C@@H](C(C)CCCC(C)C)CC[C@H]2[C@@H]1CC(=O)O` (stereo not given in full) showed an IC50 of 36.3 µM.
Compound `CC(C)CCC[C@@H](C)[C@H]1CC[C@H]2[C@H](CC(=O)O)[C@@H]([C@@]3(C)CC=CCC3=O)CC[C@]12C` showed a 50% inhibitory concentration (IC50) of 5.8 µM.
Regarding `CC(C)CCC[C@@H](C)[C@H]1CC[C@H]2[C@@H]3CC(=O)O[C@@](C)(CC/C=C\C#N)[C@H]3CC[C@]12C`, the IC50 was over 50 µM.
In the case of `CC(C)CCC[C@@H](C)[C@H]1CC[C@H]2[C@@H]3CC[C@H]4C[C@@H](OC(=S)SCC(=O)c5ccccc5)CC[C@]4(C)[C@H]3CC[C@]12C`, the 50% inhibitory concentration (IC50) is over 100 µM.
On to `CC(=O)OC1CC[C@](C)([C@H]2CC[C@]3(C)[C@@H]([C@H](C)CCCC(C)C)CC[C@H]3[C@@H]2CC(=O)O)C(=O)C1` (stereo not given in full), for which it took 9.3 µM to reach half-maximal inhibition (IC50).
`CCOC(=O)CSC(=S)O[C@H]1CC[C@@]2(C)[C@@H](CC[C@@H]3[C@@H]2CC[C@]2(C)[C@@H]([C@H](C)CCCC(C)C)CC[C@@H]32)C1` gave a 50% inhibitory concentration (IC50) of over 100 µM.
As for `C/C(=C/CCCC#N)[C@H]1CC[C@]2(C)[C@@H](C(C)CCCC(C)C)CC[C@H]2[C@@H]1CC(=O)O` (stereo not given in full), the concentration for half-maximal inhibition (IC50) turned out to be 2.4 µM.
`COC(CC#N)CC[C@@]1(C)OC(=O)C[C@H]2[C@@H]3CC[C@H]([C@H](C)CCCC(C)C)[C@@]3(C)CC[C@@H]21` (stereo not given in full) returned an IC50 of 10.5 µM.
In turn, `CC(C)CCC[C@@H](C)[C@H]1CC[C@H]2[C@@H]3CC[C@H]4C[C@@H](OCC(=O)O)CC[C@]4(C)[C@H]3CC[C@]12C` gave a half-maximal inhibitory concentration (IC50) of 0.7 µM.
`C=C(CCC(CC#N)OCC)[C@H]1CC[C@]2(C)[C@@H](C(C)CCCC(C)C)CC[C@H]2[C@@H]1CC(=O)O` (stereo not given in full) came in with an IC50 of 2.9 µM.
`CC(C)CCC[C@@H](C)[C@H]1CC[C@H]2[C@@H]3CC[C@H]4C[C@@H](O/C(S)=N\c5ccccc5)CC[C@]4(C)[C@H]3CC[C@]12C`: the IC50 was 2.1 µM.
Regarding `CCOC(=O)C(C)SC(=S)O[C@H]1CC[C@@]2(C)[C@@H](CC[C@@H]3[C@@H]2CC[C@]2(C)[C@@H]([C@H](C)CCCC(C)C)CC[C@@H]32)C1` (stereo not given in full), the IC50 is over 100 µM.
As for `CC(C)CCC[C@@H](C)[C@H]1CC[C@H]2[C@H](CC(=O)O)[C@@H]([C@@]3(C)CCC=CC3=O)CC[C@]12C`, the IC50 was 9.5 µM.
Regarding `CC(C)CCC[C@@H](C)[C@H]1CC[C@H]2[C@@H]3CC[C@H]4C[C@@H](OC(=S)SCC(=O)O)CC[C@]4(C)[C@H]3CC[C@]12C`, the half-maximal inhibitory concentration (IC50) was determined as 0.9 µM.
As to `CCOC(=O)CC(=O)CSC(=S)O[C@H]1CC[C@@]2(C)[C@@H](CC[C@@H]3[C@@H]2CC[C@]2(C)[C@@H]([C@H](C)CCCC(C)C)CC[C@@H]32)C1`, the IC50 was over 100 µM.
